The subject of data set [1] is L1210. The data set can be described thus: In vivo antitumor activity against mouse L1210 cells in prognostic scoring system assessed as survival rate at 11 mg/kg, qd administered for 15 days. Also noted: dose 11 mg/kg. Type of data set: functional, organism-based. In a few lines:
(§1)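 L1210 leukaemia in mice, run as an ascites tumour system. Injections were once daily for 9 or 15 days, or as a single dose. Response is the increase in survival time, given as T/C %, treated over untreated controls; a larger value means more activity. Weight change is the treated-group mean minus the control-group mean, in grams.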

In data set [2] the test system is W256. Put plainly: Antitumor activity against cytoxan-resistant rat Walker 256 cells intramuscularly allografted in rat assessed as tumor growth inhibition at 25 mg/kg, qd administered for 5 days relative to control. It is filed as functional. The note with it: W256, im, 120 h, route intramuscular, read-out: TGI. In a few lines:
(§2)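 Dosed once daily for 5 days. Response is tumor progression in treated (T) versus untreated control (C) animals, expressed as T/C percentage. Host weight change is reported as the average net weight change of the test group minus that of the controls, in grams.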

The nature of data set [3]: Therapeutic index, ratio of LD50 for rat allografted with rat Walker 256 cells to ED10 for antitumor activity against rat Walker 256 cells intramuscularly allografted in rat. It is filed as cell-based. The note with it: read-out: TI. In a few lines: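 Therapeutic index is LD50/ED10 in the Walker 256 solid tumour system. ED10 is the dose giving a 10% tumour weight reduction, with values extrapolated from dose-response data.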

The subject of data set [4] is Rattus norvegicus. The data set can be described thus: Toxicity in rat allografted with cytoxan-resistant rat Walker 256 cells intramuscularly assessed as change in body weight at 25 mg/kg, qd administered for 5 days. Type of data set: organism-based. Also noted: dose 25 mg/kg, route intramuscular. The settings on record: in vivo, im, 120 h. In a few lines:
(§3)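 Walker 256 carcinoma solid-tumour system in rats (parent line, or the line resistant to cytoxan). Dosing was one injection per day for 5 days. Toxicity was taken as the average net body-weight change of the treated group minus the average net weight change of the untreated tumour-bearing controls, in grams.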

Data set [5] concerns W256. Put plainly: Antitumor activity against rat Walker 256 cells intramuscularly allografted in rat assessed as survival rate at 12 mg/kg, qd administered for 5 days. Type of data set: functional, organism-based. Also noted: dose 12 mg/kg. In a few lines: (§4)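 Rats bearing Walker 256 carcinoma as a solid tumor; lines 1-8 use a cytoxan-resistant Walker 256 subline. Dosed once daily for 5 days. Treated (T) and untreated control (C) groups are compared, and the response is given as T/C percentage, reflecting increase in survival time. Host weight change is the average weight change of the test group minus that of the controls, in grams.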

Data set [6] relates to L1210. The data set can be described thus: In vivo antitumor activity against mouse L1210 cells in prognostic scoring system assessed as survival rate at 5 mg/kg, qd administered for 15 days. It is filed as functional, organism-based. Also noted: dose 5 mg/kg. In a few lines:
as §1

Data set [7] can be described thus: Toxicity in rat allografted with rat Walker 256 cells intramuscularly. Type of data set: organism-based.
Data set [8] has as its system W256. Put plainly: Antitumor activity against cytoxan-resistant rat Walker 256 cells intramuscularly allografted in rat assessed as survival rate at 25 mg/kg, qd administered for 5 days. Type of data set: functional, organism-based. Also noted: dose 25 mg/kg. In a few lines: as §4
The test system of data set [9] is W256. The data set can be described thus: Antitumor activity against rat Walker 256 cells intramuscularly allografted in rat assessed as tumor growth inhibition at 12 mg/kg, qd administered for 5 days relative to control. The note with it: W256, im, 120 h, route intramuscular, read-out: TGI. It is filed as functional. In a few lines:
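Walker 256 carcinoma grown as a solid tumour in rats, with one injection daily for 5 days. Response is given as T/C %, the treated-group measure over the untreated-control tumour measure; a smaller value means more activity. Host toxicity is the mean net weight change of treated minus control animals, in grams.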

The subject of data set [10] is L1210. Put plainly: In vivo antitumor activity against mouse L1210 cells in prognostic scoring system assessed as survival rate at 3 mg/kg, qd administered for 15 days. It is filed as functional, organism-based. Also noted: dose 3 mg/kg. In a few lines:
as §1

Data set [11] relates to Rattus norvegicus. The data set can be described thus: Toxicity in rat allografted with cytoxan-resistant rat Walker 256 cells intramuscularly assessed as change in body weight at 6 mg/kg, qd administered for 5 days. Type of data set: organism-based. Also noted: dose 6 mg/kg, route intramuscular. The settings on record: in vivo, im, 120 h. In a few lines:
as §3

Data set [12] concerns Rattus norvegicus. Put plainly: Toxicity in rat allografted with cytoxan-resistant rat Walker 256 cells intramuscularly assessed as change in body weight at 12 mg/kg, qd administered for 5 days. Type of data set: organism-based. Also noted: dose 12 mg/kg, route intramuscular. The note with it: in vivo, im, 120 h. In a few lines:
as §3

Data set [13] has as its system L1210. The data set can be described thus: In vivo antitumor activity against mouse L1210 cells in prognostic scoring system […] at 5 mg/kg, qd administered for 15 days relative to control. It is filed as functional. The note with it: L1210, 360 h, read-out: TGI.
Data set [14] concerns W256. The data set can be described thus: Antitumor activity against cytoxan-resistant rat Walker 256 cells intramuscularly allografted in rat assessed as tumor growth inhibition at 12 mg/kg, qd administered for 5 days relative to control. Type of data set: functional. The note with it: W256, im, 120 h, route intramuscular, read-out: TGI. In a few lines: as §2
In data set [15] the test system is W256. Put plainly: Antitumor activity against cytoxan-resistant rat Walker 256 cells intramuscularly allografted in rat assessed as survival rate at 6 mg/kg, qd administered for 5 days. Also noted: dose 6 mg/kg. It is filed as functional, organism-based. In a few lines: as §4
Data set [16] relates to W256. The data set can be described thus: Antitumor activity against cytoxan-resistant rat Walker 256 cells intramuscularly allografted in rat assessed as survival rate at 12 mg/kg, qd administered for 5 days. It is filed as functional, organism-based. Also noted: dose 12 mg/kg. In a few lines: as §4
The test system of data set [17] is L1210. Put plainly: In vivo antitumor activity against mouse L1210 cells in prognostic scoring system assessed as survival rate at 7 mg/kg, qd administered for 15 days. Type of data set: functional, organism-based. Also noted: dose 7 mg/kg. In a few lines: as §1
In data set [18] the test system is W256. Put plainly: Antitumor activity against rat Walker 256 cells intramuscularly allografted in rat assessed as tumor growth inhibition. Type of data set: functional. The note with it: W256, im. In a few lines: as §2
For data set [19], the system named is Rattus norvegicus. Put plainly: Toxicity in rat allografted with cytoxan-resistant rat Walker 256 cells intramuscularly assessed as change in body weight at 3 mg/kg, qd administered for 5 days. Type of data set: organism-based. Also noted: dose 3 mg/kg, route intramuscular. The note with it: in vivo, im, 120 h. In a few lines:
as §3

Data set [20] has as its system W256. Put plainly: Antitumor activity against cytoxan-resistant rat Walker 256 cells intramuscularly allografted in rat assessed as tumor growth inhibition at 3 mg/kg, qd administered for 5 days relative to control. It is filed as functional. The settings on record: W256, im, 120 h, route intramuscular, read-out: TGI. In a few lines:
as §2

For data set [21], the system named is Rattus norvegicus. The data set can be described thus: Toxicity in rat allografted with rat Walker 256 cells intramuscularly assessed as change in body weight at 12 mg/kg, qd administered for 5 days. It is filed as organism-based. Also noted: dose 12 mg/kg, route intramuscular. The settings on record: in vivo, im, 120 h. In a few lines:
as §3

Data set [22] has as its system W256. The data set can be described thus: Antitumor activity against cytoxan-resistant rat Walker 256 cells intramuscularly allografted in rat assessed as survival rate at 3 mg/kg, qd administered for 5 days. Type of data set: functional, organism-based. Also noted: dose 3 mg/kg. In a few lines:
as §4

In data set [23] the test system is W256. The data set can be described thus: Antitumor activity against cytoxan-resistant rat Walker 256 cells intramuscularly allografted in rat assessed as tumor growth inhibition at 6 mg/kg, qd administered for 5 days relative to control. Type of data set: functional. The note with it: W256, im, 120 h, route intramuscular, read-out: TGI. In a few lines:
as §2

SMILES strings stand for the structures. The source made the active and inactive calls. No cut-off for these calls is given here.

As usually defined, the LD50 is the dose expected to kill half of the subjects tested. A higher LD50 goes with a less toxic substance. `C=CCN(CC=C)P(=O)(N(CC=C)CC=C)N1CC1`: the result in [1], in [5], in data set [6], in data set [8], in data set [10] and in [15] was Active. Further, the result in data set [16], in data set [17] and in data set [22] was Active. Moreover, in data set [2], the inhibition in vivo at 25 mg/kg came to 52%. The selectivity ratio in data set [3] amounted to 30. Further, the Activity was -28 g in data set [4]; -7 g in data set [11]; -4 g in [12]; -1 g in data set [19]; -1 g in [21]. The LD50 in data set [7] is 75 mg/kg. For the same molecule, the inhibition in vivo at 12 mg/kg in [9] amounted to 0%; in data set [14], 66%. Further, the inhibition in vivo at 5 mg/kg in [13] worked out at 155%. Besides, the ED10 in data set [18] worked out at 2.5 mg/kg. The inhibition in vivo at 3 mg/kg in [20] turned out to be 84%. Moreover, the inhibition in vivo at 6 mg/kg in [23] was 70%.

The values above are taken from ChEMBL document CHEMBL3272018, “Synthesis of aziridinylallylaminophosphine oxides and sulfides as potential adjuvant cancer chemotherapeutic agents” (J Med Chem, 1976).
